{
  "source": "ChEMBL document CHEMBL4049426",
  "about": "“Identification of the Clinical Candidate (R)-(1-(4-Fluorophenyl)-6-((1-methyl-1H-pyrazol-4-yl)sulfonyl)-4,4a,5,6,7,8-hexahydro-1H-pyrazolo[3,4-g]isoquinolin-4a-yl)(4-(trifluoromethyl)pyridin-2-yl)methanone (CORT125134): A Selective Glucocorticoid Receptor (GR) Antagonist” (J Med Chem, 2017)",
  "key": {"[1]": {"test_system": "Rattus norvegicus", "experiment": "(§1) In vivo antagonist activity at glucocorticoid receptor in Sprague-Dawley rat assessed as reduction in cortisone-induced plasma glucose levels at 30 mg/kg, po bid via gavage for 6 days pretreated for 12 hrs followed by cortisone 21-acetate treatment measured 24 hrs after last cortisone 21-acetate treatment", "assay_type": "functional, organism-based", "in_short": "(§2)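 Male Sprague Dawley rats (200-250g), 3-day vehicle baseline, groups of eight. Compound as suspension in DMSO:Tween 80:0.5% HPMC 10:0.1:89.9, oral gavage twice daily for 6 days; cortisone 21-acetate 30mg/kg s.c. daily in 1% methylcellulose. Tail-vein blood 24 h after last cortisone (12 h after last compound); glucose by clinical reagent, insulin by ultrasensitive rat ELISA.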"}, "[2]": {"test_system": "Rattus norvegicus", "experiment": "as §1, with “rat cortisone model of exogenous Cushing's syndrome” for “rat”, “inhibition of” for “reduction in cortisone-induced”, “insulin” for “glucose”", "assay_type": "functional, organism-based", "in_short": "as §2"}, "[3]": {"target": "T1, Glucocorticoid receptor (Homo sapiens, UniProt P04150)", "T1 sequence (P04150 whole entry)": "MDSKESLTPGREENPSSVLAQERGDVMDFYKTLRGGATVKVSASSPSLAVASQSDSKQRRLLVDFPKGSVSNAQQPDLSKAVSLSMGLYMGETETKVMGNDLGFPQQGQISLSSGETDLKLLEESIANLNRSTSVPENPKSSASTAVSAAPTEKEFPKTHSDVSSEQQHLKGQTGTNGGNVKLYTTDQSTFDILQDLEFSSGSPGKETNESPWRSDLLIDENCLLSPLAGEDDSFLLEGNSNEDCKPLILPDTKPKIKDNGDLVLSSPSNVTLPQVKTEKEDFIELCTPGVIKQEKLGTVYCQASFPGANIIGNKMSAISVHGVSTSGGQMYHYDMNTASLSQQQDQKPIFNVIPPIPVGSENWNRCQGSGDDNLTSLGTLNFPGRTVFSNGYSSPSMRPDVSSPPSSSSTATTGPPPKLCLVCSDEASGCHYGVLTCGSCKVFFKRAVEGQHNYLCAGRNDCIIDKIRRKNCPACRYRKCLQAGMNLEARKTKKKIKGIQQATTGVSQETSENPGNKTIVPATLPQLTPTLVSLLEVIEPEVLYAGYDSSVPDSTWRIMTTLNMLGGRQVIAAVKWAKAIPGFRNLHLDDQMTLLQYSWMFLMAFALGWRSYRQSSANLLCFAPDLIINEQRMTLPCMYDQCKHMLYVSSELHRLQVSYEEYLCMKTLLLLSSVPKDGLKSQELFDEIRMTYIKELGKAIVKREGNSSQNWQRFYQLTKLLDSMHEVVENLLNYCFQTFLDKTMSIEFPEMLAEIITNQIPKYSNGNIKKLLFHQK", "experiment": "Antagonist activity at glucocorticoid receptor in human HepG2 cells assessed as inhibition of dexamethasone-induced tyrosine amino transferase activity preincubated for 30 mins followed by dexamethasone addition measured after 20 hrs", "assay_type": "cell-based"}, "[4]": {"experiment": "Cmax in Sprague-Dawley CD-1 rat plasma at 3 mg/kg, po administered as cassette dose via gavage measured up to 24 hrs by LC/MS analysis", "assay_type": "ADME, organism-based", "parameters": "dose 3 mg/kg, route oral", "in_short": "(§3)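 Three male Sprague Dawley CD-1 rats (220-250g) with jugular vein catheters; three test compounds plus a reference dosed together by oral gavage, 3mg/kg each, in DMSO:0.5% methylcellulose 10:90 (0.6mg/mL per compound), 5mL/kg. Plasma sampled pre-dose and at 0.25, 0.5, 1, 2, 4, 6, 8, 24 h; LC/MS.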"}, "[5]": {"experiment": "AUC in Sprague-Dawley CD-1 rat plasma at 3 mg/kg, po administered as cassette dose via gavage measured up to 24 hrs by LC/MS analysis", "assay_type": "ADME, organism-based", "parameters": "time < 24 hr, dose 3 mg/kg, route oral", "in_short": "as §3"}, "[6]": {"experiment": "Cmax in Sprague-Dawley CD-1 rat plasma at 5 mg/kg, po administered through gavage measured up to 24 hrs by LC/MS analysis", "assay_type": "ADME, organism-based", "parameters": "dose 5 mg/kg, route oral", "in_short": "(§4)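 Jugular-catheterized male Sprague Dawley CD-1 rats (220-250g). Oral arm: five rats, 5mg/kg gavage, 1mg/mL in DMSO:0.5% methylcellulose 10:90, 5mL/kg, sampled pre-dose and 0.25-24 h. i.v. arm: three rats, 1mg/kg, 0.5mg/mL in DMSO:PEG400:propylene glycol 10:45:45, sampled pre-dose and 0.08-24 h. Plasma by LC/MS.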"}, "[7]": {"experiment": "AUC in Sprague-Dawley CD-1 rat plasma at 5 mg/kg, po administered through gavage measured up to 24 hrs by LC/MS analysis", "assay_type": "ADME, organism-based", "parameters": "dose 5 mg/kg, time < 24 hr, route oral", "in_short": "as §4"}, "[8]": {"experiment": "Oral bioavailability in Sprague-Dawley CD-1 rat plasma at 5 mg/kg administered through gavage measured up to 24 hrs by LC/MS analysis", "assay_type": "ADME, organism-based", "in_short": "as §4"}, "[9]": {"experiment": "Cmax in monkey plasma at 20 mg/kg, po measured up to 24 hrs by LC/MS analysis", "assay_type": "ADME, organism-based, Macaca mulatta", "parameters": "dose 20 mg/kg, route oral", "conditions": "rhesus monkey", "in_short": "(§5)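 Monkey i.v./p.o. study: oral 20mg/kg in 10% DMSO, 0.1% Tween 80, 0.5% hydroxypropylmethylcellulose in water; i.v. dose 1mg/kg.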"}, "[10]": {"experiment": "AUC in monkey plasma at 20 mg/kg, po measured up to 24 hrs by LC/MS analysis", "assay_type": "ADME, organism-based, Macaca mulatta", "parameters": "dose 20 mg/kg, time < 24 hr, route oral", "conditions": "rhesus monkey", "in_short": "as §5"}, "[11]": {"experiment": "Oral bioavailability in monkey plasma at 20 mg/kg measured up to 24 hrs by LC/MS analysis", "assay_type": "ADME, organism-based, Macaca mulatta", "conditions": "rhesus monkey", "in_short": "as §5"}},
  "note": "Active and inactive are the calls of the source. No cut-off for these calls is given here.",
  "data": [
    {"smiles": "CC#C[C@]1(O)CC[C@H]2[C@@H]3CCC4=CC(=O)CCC4=C3[C@@H](c3ccc(N(C)C)cc3)C[C@@]21C", "values": [
      {"measurement": "inhibition", "setting": "[1]", "value": "Active"},
      {"measurement": "inhibition", "setting": "[2]", "value": "Active"}
    ]},
    {"smiles": "Cn1nccc1S(=O)(=O)N1CCC2=Cc3c(cnn3-c3ccc(F)cc3)C[C@]2(C(=O)c2cc(C(F)(F)F)ccn2)C1", "values": [
      {"measurement": "Ki", "setting": "[3]", "value": 11, "unit": "nM"},
      {"measurement": "Cmax", "setting": "[4]", "value": 239, "unit": "ng/mL"},
      {"measurement": "AUC at 24 h", "setting": "[5]", "value": 967, "unit": "ng·h/mL"},
      {"measurement": "Cmax", "setting": "[6]", "value": 528, "unit": "ng/mL"},
      {"measurement": "AUC at 24 h", "setting": "[7]", "value": 1560, "unit": "ng·h/mL"},
      {"measurement": "bioavailability", "setting": "[8]", "value": 62, "unit": "%"},
      {"measurement": "Cmax", "setting": "[9]", "value": 16, "unit": "ng/mL"},
      {"measurement": "AUC at 24 h", "setting": "[10]", "value": 217, "unit": "ng·h/mL"},
      {"measurement": "bioavailability", "setting": "[11]", "value": 1, "unit": "%"}
    ]}
  ]
}
